ChEMBL document CHEMBL1151330, “Facile total synthesis and antimicrobial activity of the marine fatty acids (Z)-2-methoxy-5-hexadecenoic acid and (Z)-2-methoxy-6-hexadecenoic acid” (1998)

Assays:
Assay type in all cases: functional
[1] = test system: Pseudomonas aeruginosa; assay: Antibacterial activity against Pseudomonas aeruginosa ATCC 27853 after overnight incubation
How it was run: (§1)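 Broth microdilution per NCCLS: 200 µL of the α-methoxylated fatty acid in Mueller-Hinton broth, inoculated with 10⁵ CFU, incubated overnight at 37 °C. MIC taken as the highest dilution inhibiting growth, compared with an uninoculated chemical-control well. At least three separate experiments, each in duplicate.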

[2] = test system: Enterococcus faecalis; assay: Antibacterial activity against Streptococcus faecalis group D ATCC 29212 after overnight incubation; how it was run: as §1
[3] = test system: Escherichia coli; assay: Antibacterial activity against Escherichia coli ATCC 25922 after overnight incubation; how it was run: as §1
[4] = test system: Staphylococcus aureus; assay: Antibacterial activity against Staphylococcus aureus ATCC 25923 after overnight incubation; how it was run: as §1

MIC [1] | MIC [2] | MIC [3] | MIC [4] | SMILES
> 100 µg/mL | > 100 µg/mL | > 100 µg/mL | > 100 µg/mL | CCCCCCCCCCCCCCC(OC)C(=O)O (configuration not stated)
> 200 µg/mL | 350 µM | > 200 µg/mL | 350 µM | CCCCCCCCCC/C=C\CC[C@H](OC)C(=O)O
> 200 µg/mL | 350 µM | > 200 µg/mL | 350 µM | CCCCCCCCC/C=C\CCCC(OC)C(=O)O (configuration not stated)
